Screens from PubChem.
Hits are enriched below; roughly 0.79% of the tested compounds scored in any of these assays.
bIAP inhibitor: bovine intestinal alkaline phosphatase inhibitors, primary screen, selectivity assay for TNAP inhibitor project, biochemical, bovine IAP, CDP-star luminescence; alkaline phosphatase, intestinal [Bos taurus]; purified bovine IAP, 30 min; AID 1019, 2008; 190,000 tested, under 10 active; inhibition, % at 20 µM;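 active means over 50% inhibition of intestinal alkaline phosphatase at 20 µM in the single-dose screen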
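test system = bovine IAP enzyme | medium = DEA buffer 100 mM, pH 9.8, with MgCl2 1.0 mM, ZnCl2 0.02 mM | detection = luminescence | dosing = single compound dose of 20 µM, 2% DMSO final | incubation = 30 min reaction at room temperature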
bIAP activator: bovine intestinal alkaline phosphatase activators, primary screen, biochemical, bovine IAP, CDP-star luminescence | alkaline phosphatase, intestinal [Bos taurus] | purified bovine IAP, 30 min; hits give high values; fold of DMSO-control signal, blank-subtracted | activation factor at 20 µM | 200,000 tested, 0.17% active | AID 1016, 2008;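 active means activation factor of 2 or more at 20 µM, a signal rise over negative controls twice the positive control's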
hIAP act: human IAP activators, primary screen, biochemical, luminescence, uHTS; Intestinal-type alkaline phosphatase (Homo sapiens), P09923; activation factor at 10 µM; purified human IAP, CDP-Star luminescence, 30 min; hits give high values; 1 = vehicle-only enzyme, 0 = enzyme-free background; 330,000 tested, 0.16% active; AID 2524, 2010;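 active means activation factor of the enzyme at least 2-fold when tested at 20 µM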
Target sequence (P09923 whole entry, looked up): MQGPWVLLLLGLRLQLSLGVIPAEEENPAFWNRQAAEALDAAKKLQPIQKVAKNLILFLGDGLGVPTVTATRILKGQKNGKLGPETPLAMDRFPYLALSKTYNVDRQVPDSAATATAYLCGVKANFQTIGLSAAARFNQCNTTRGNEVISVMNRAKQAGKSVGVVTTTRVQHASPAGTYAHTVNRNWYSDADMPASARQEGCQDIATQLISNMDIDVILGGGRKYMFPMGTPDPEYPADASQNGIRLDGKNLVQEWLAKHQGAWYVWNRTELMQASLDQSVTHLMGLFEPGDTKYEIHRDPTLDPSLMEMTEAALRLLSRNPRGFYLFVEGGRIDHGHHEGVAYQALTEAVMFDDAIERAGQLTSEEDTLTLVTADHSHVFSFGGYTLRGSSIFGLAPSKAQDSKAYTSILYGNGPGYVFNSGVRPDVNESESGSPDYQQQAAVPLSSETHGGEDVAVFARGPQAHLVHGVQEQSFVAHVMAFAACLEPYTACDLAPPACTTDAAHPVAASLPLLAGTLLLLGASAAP
mIAP block: inhibitors of mouse IAP, primary screen, biochemical, luminescence, uHTS; intestinal alkaline phosphatase [Mus musculus]; purified mouse IAP, CDP-Star luminescence, 30 min; inhibition, % at 10 µM; 330,000 tested, 0.2% active; AID 2806, 2010;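 active means inhibition of at least 40% at 10 µM in the primary screen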
hIAP inh: human IAP inhibitors, primary screen, biochemical, luminescence, uHTS | purified IAP, CDP-Star luminescence, 30 min | inhibition, % at 10 µM | 330,000 tested, 0.12% active | AID 2544, 2010;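 active means inhibition reaching a set limit with compound at 10 µM in the primary screen, cut at about 35% in these data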
mIAP act: activators of mouse IAP, primary screen, biochemical, luminescence, uHTS | intestinal alkaline phosphatase [Mus musculus] | muIAP, CDP-Star luminescence, 30 min; hits give high values; 1 = vehicle-only enzyme signal, 0 = enzyme-free wells | activation factor at 10 µM | 330,000 tested, 0.24% active;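 active means activation factor of at least 2 at 20 µM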
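Assay system: mouse IAP enzyme; Reagent: CDP-Star chemiluminescent phosphatase substrate; Compound: DMSO-dissolved test compounds; Incubation: 30 min, room temperature; Technique: luminescence from enzymatic CDP-Star hydrolysis; Controls: DMSO-only wells and no-enzyme negative control.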
mIAP inh confirm: inhibitors of mouse IAP, confirmation, biochemical, luminescence, single concentration; shares compounds with mIAP block; inhibition, % at 10 µM; purified mouse IAP, CDP-Star luminescence, 30 min; AID 434971, 2010; 11,000 tested, 4.7% active;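 active means inhibition of at least 40% at 10 µM in either of the two replicates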
A number is an active result.

Results for CCOC(=O)Cc1nnc2c(Nc3ccc(Cl)cc3)nc3nonc3n12 ?
bIAP inhibitor: inactive; bIAP activator: inactive; hIAP act: inactive; mIAP block: inactive; hIAP inh: inactive; mIAP act: inactive; mIAP inh confirm: 37

How did COc1cc(OC)cc(C(=O)NCC(=O)NC(C)c2ccccc2)c1 (stereo not given) do in these assays?
hIAP act: inactive; mIAP block: inactive; hIAP inh: inactive; mIAP act: inactive

What do the screens show for `CC(NC(=S)NCc1ccc(F)cc1)C12CC3CC(CC(C3)C1)C2` (stereo not given)?
bIAP inhibitor: inactive; bIAP activator: inactive; hIAP act: inactive; mIAP block: inactive; hIAP inh: inactive; mIAP act: 4.08; mIAP inh confirm: inactive

Results for O=C(O)CNS(=O)(=O)c1ccc2c3c(cccc13)C(=O)N2 ?
hIAP act: inactive; mIAP block: 47.6; hIAP inh: inactive; mIAP act: inactive; mIAP inh confirm: 49.2

Results for C[C@H](CO)N1C[C@H](C)[C@@H](CN(C)S(=O)(=O)c2ccc(F)cc2)Oc2ccc(NC(=O)Nc3ccc(C(F)(F)F)cc3)cc2C1=O ?
hIAP act: inactive; mIAP block: inactive; hIAP inh: inactive; mIAP act: inactive

Results for O=C(CN1C(=O)/C(=C/c2ccco2)SC1=S)NC1CCS(=O)(=O)C1 (stereo not given) ?
hIAP act: inactive; mIAP block: 57.7; hIAP inh: inactive; mIAP act: inactive; mIAP inh confirm: 79.4

Results for Cc1ccc(NC(=O)NC2CCCCCCC2)cc1C ?
hIAP act: inactive; mIAP block: inactive; hIAP inh: inactive; mIAP act: 3.3; mIAP inh confirm: inactive

What do the screens show for `O=C(Nc1cc(Cl)cc(Cl)c1)Nc1cnccn1`?
hIAP act: inactive; mIAP block: inactive; hIAP inh: inactive; mIAP act: 2.47; mIAP inh confirm: inactive

What do the screens show for `S=c1[nH]nc(-c2ccco2)n1/N=C/C=C/c1ccco1`?
bIAP inhibitor: inactive; bIAP activator: inactive; hIAP act: inactive; mIAP block: 69; hIAP inh: inactive; mIAP act: inactive; mIAP inh confirm: 70

How did Cc1cc(C)cc(N2CC(O)=C(c3nc4ccccc4c(=O)[nH]3)C2=N)c1 do in these assays?
bIAP inhibitor: inactive; bIAP activator: inactive; hIAP act: inactive; mIAP block: inactive; hIAP inh: inactive; mIAP act: inactive

Results for CC(Sc1nccn1C)C(=O)c1ccc(Br)cc1 (stereo not given) ?
hIAP act: inactive; mIAP block: inactive; hIAP inh: inactive; mIAP act: inactive

Results for Cc1ccc(-n2nc(C)c3c2OC(N)=C(C#N)C3c2ccncc2)cc1 (stereo not given) ?
bIAP inhibitor: inactive; bIAP activator: inactive; hIAP act: inactive; mIAP block: inactive; hIAP inh: inactive; mIAP act: inactive

Results for CC(C)C1Nc2ccc(S(N)(=O)=O)cc2C2C=CCC21 (stereo not given) ?
bIAP inhibitor: inactive; bIAP activator: inactive; hIAP act: inactive; mIAP block: 48; hIAP inh: inactive; mIAP act: inactive; mIAP inh confirm: 45

Results for Cc1ccc(C(=O)NCC(=O)OCCCOC(=O)CNC(=O)c2ccc(C)c(C)c2)cc1C ?
hIAP act: inactive; mIAP block: inactive; hIAP inh: inactive; mIAP act: inactive

What do the screens show for `CCN(CC)S(=O)(=O)c1cccc(NC(=O)Nc2cccc(C(F)(F)F)c2)c1`?
bIAP inhibitor: inactive; bIAP activator: inactive; hIAP act: inactive; mIAP block: inactive; hIAP inh: inactive; mIAP act: 7.4; mIAP inh confirm: inactive

How did O=C(CN1C(=O)/C(=C\c2ccco2)SC1=S)Nc1ccc(O)cc1C(=O)O do in these assays?
hIAP act: inactive; mIAP block: 70; hIAP inh: inactive; mIAP act: inactive; mIAP inh confirm: 81

What do the screens show for `CC1(C)Cc2c(sc3[nH]c(=S)n(Cc4ccco4)c(=O)c23)CO1`?
bIAP inhibitor: inactive; bIAP activator: inactive; hIAP act: inactive; mIAP block: inactive; hIAP inh: inactive; mIAP act: inactive

How did CCn1cc(CN2CCC(C(=O)Nc3cccc(-c4cccc(F)c4)c3)CC2)cn1 do in these assays?
hIAP act: inactive; mIAP block: inactive; hIAP inh: inactive; mIAP act: 2; mIAP inh confirm: inactive

What do the screens show for `COC(=O)c1sc2nc(-c3ccco3)ccc2c1N`?
bIAP inhibitor: inactive; bIAP activator: inactive; hIAP act: inactive; mIAP block: 52; hIAP inh: inactive; mIAP act: inactive; mIAP inh confirm: 53

Results for c1coc(-c2nnc(-c3ccco3)nn2)c1 ?
hIAP act: inactive; mIAP block: 70.7; hIAP inh: inactive; mIAP act: inactive; mIAP inh confirm: 81.4

What do the screens show for `CCCCCCn1ccc(=N)cc1`?
bIAP inhibitor: inactive; bIAP activator: inactive; hIAP act: inactive; mIAP block: inactive; hIAP inh: inactive; mIAP act: inactive

How did CCc1[nH]nc(C(=O)NC2CCCc3c2cnn3-c2cc(C)cc(C)c2)c1C (stereo not given) do in these assays?
hIAP act: inactive; mIAP block: inactive; hIAP inh: inactive; mIAP act: inactive

What do the screens show for `Oc1ccc(Br)cc1/C=N/NC(=S)NCCc1ccccc1`?
hIAP act: inactive; mIAP block: inactive; hIAP inh: inactive; mIAP act: inactive
